Test results taken from ChEMBL document CHEMBL4732044, “Discovery of a promising agent IQZ23 for the treatment of obesity and related metabolic disorders” (Eur J Med Chem, 2020).
Values after ≈ are worked out from the molar mass of the structure shown. Active and inactive are the calls of the source. No cut-off for these calls is given here.

What was measured:
3T3-L1 [1] = assay: Lipid lowering activity in mouse 3T3-L1 cells assessed as reduction in adipogenic cocktail-induced triglyceride levels at 1 uM incubated for 6 days by GPO-POD assay relative to control; assay type: functional; design: scale not given: the % may be the effect or the level left; conditions: time 6 day
How it was run: (§1)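 Confluent 3T3-L1 cells were treated from day 0 in cocktail (IBMX, dexamethasone, insulin) for 3 days, then re-dosed in insulin medium for 3 more days. For dose–response, concentrations were 0–10 µM (0.01, 0.1, 0.3, 1, 3, 10). On day 6, cells were lysed in 0.2% Triton X-100 and TG was measured by GPO-POD and normalized to BCA protein as % of control. EC50 was fitted from the dose–response. N = 4.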

3T3-L1 [2] = assay: Lipid lowering activity in mouse 3T3-L1 cells assessed as reduction in adipogenic cocktail-induced triglyceride levels incubated for 6 days by GPO-POD assay; assay type: functional, cell-based; conditions: for EC50: 3T3-L1, 144 h; how it was run: as §1
3T3-L1 [3] = assay: Inhibition of mouse 3T3-L1 cells adipocyte differentiation assessed as reduction in adipogenic cocktail-induced C/EBPbeta mRNA expression after 24 hrs by RT-qPCR analysis; assay type: functional, cell-based; conditions: dose 0.01-1 µM
How it was run: (§2)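 Confluent 3T3-L1 preadipocytes received differentiation cocktail (0.5 mM IBMX, 100 ng/mL dexamethasone, 2 µg/mL insulin) with compound (0.01–1 µM; metformin 1 mM) for 24 h. mRNA was measured by SYBR Green RT-qPCR (30 cycles), normalized to β-actin, with the differentiated control set to 1. N = 4 independent experiments.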

3T3-L1 [4] = assay: Inhibition of mouse 3T3-L1 cells adipocyte differentiation assessed as reduction in adipogenic cocktail-induced C/EBPdelta mRNA expression after 24 hrs by RT-qPCR analysis; assay type: functional, cell-based; conditions: dose 0.01-1 µM; how it was run: as §2
3T3-L1 [5] = assay: Inhibition of mouse 3T3-L1 cells adipocyte differentiation assessed as reduction in adipogenic cocktail-induced C/EBPalpha mRNA expression after 24 hrs by RT-qPCR analysis; assay type: functional, cell-based; conditions: dose 0.01-1 µM; how it was run: as §2
3T3-L1 [6] = assay: Inhibition of mouse 3T3-L1 cells adipocyte differentiation assessed as reduction in adipogenic cocktail-induced PPARgamma mRNA expression after 24 hrs by RT-qPCR analysis; assay type: functional, cell-based; conditions: dose 0.01-1 µM; how it was run: as §2
3T3-L1 [7] = assay: Activation of AMPK pathway in adipogenic cocktail-induced mouse 3T3-L1 cells assessed as increase in phosphorylation AMPKalpha at Thr172 residue at 0.01 to 1 uM after 24 hrs by Western blot analysis; assay type: cell-based; conditions: filed as activator, dose 0.01-1 µM
How it was run: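 Confluent 3T3-L1 pre-adipocytes exposed to adipogenic cocktail for 24 h with or without compound (0, 0.01, 0.1, 1 µM); DMSO vehicle. Lysates analysed by SDS-PAGE/Western blot for pAMPKα (Thr-172), normalized to actin, Ctrl set as 1. N = 4 independent experiments.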

[8] = Stability in Sprague-Dawley rat liver microsomes assessed as remaining compound […] up to 60 mins in presence of NADPH by LC-MS/MS analysis; assay type: ADME, Microsome; conditions: read-out: Stabilty
[9] = Stability in Sprague-Dawley rat liver microsomes assessed as rate constant […] up to 60 mins in presence of NADPH by LC-MS/MS analysis; assay type: ADME, Microsome
[10] = Half life in Sprague-Dawley rat liver microsomes assessed as rate constant […] up to 60 mins in presence of NADPH by LC-MS/MS analysis; assay type: ADME, Microsome
[11] = Intrinsic clearance in Sprague-Dawley rat liver microsomes assessed as rate constant […] up to 60 mins in presence of NADPH by LC-MS/MS analysis; assay type: ADME, Microsome; conditions: read-out: CLH
[12] = Aqueous solubility in PBS buffer at pH 7.4 after 24 hrs; assay type: physicochemical
[13] = Effect on total AKT level in mouse C2C12 cells at 1 uM after 6 hrs by Western blot analysis; assay type: ADME, cell-based; conditions: c2c12, 6 h
3T3-L1 [14] = assay: Activation of AMPK pathway in mouse 3T3-L1 cells assessed as increase in number of mitochondria copy at 1 uM after 24 hrs by mito-tracker staining based Confocal microscopic method; conditions: filed as activator
How it was run: (§3)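 3T3-L1 cells grown in DMEM with 10% FBS at 37 °C and 5% CO2. After treatment, cells were stained for 30 min at 37 °C in the dark with 1 µM Mito-Tracker plus Hoechst 33342 (1:1000) and imaged by confocal microscopy (excitation 633 and 405 nm). Mitochondrial copy number was also taken as the mtDNA/nDNA ratio by PCR (cytochrome C versus 18S rRNA).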

3T3-L1 [15] = assay: Activation of AMPK pathway in mouse 3T3-L1 cells assessed as increase in number of mitochondria copy at 1 uM after 24 hrs in presence of compound C by mito-tracker staining based Confocal microscopic method; how it was run: as §3
3T3-L1 [16] = assay: Activation of AMPK pathway in mouse 3T3-L1 cells assessed as increase in oxygen consumption at 1 uM after 5 to 10 mins by XF-96 cell analyzer method; assay type: cell-based; conditions: filed as activator, time 5-10 min
How it was run: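 3T3-L1 cells seeded in quintuplicate at 5000 cells/well in an XF-96 plate. Equilibrated in assay medium at 37 °C for 30 min. Baseline OCR measured over 3–5 min, then compound injected to final concentration and OCR measured at set time points. Cell number counted at end.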

[17] = Half life in Sprague-Dawley rat at 5 mg/kg, po up to 24 hrs by LC-MS/MS analysis; assay type: ADME, organism-based; conditions: in vivo
How it was run: (§4)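 Male SD rats (180–220 g, n = 3) received compound in ethanol/saline (5:95), either intravenously at 2 mg/kg or intragastrically at 5 mg/kg. Plasma was sampled at 0, 0.5, 1, 2, 4, 8, 12 and 24 h. Concentrations were measured by LC-MS/MS, and PK parameters were calculated from the concentration–time data.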

[18] = Tmax in Sprague-Dawley rat at 5 mg/kg, po up to 24 hrs by LC-MS/MS analysis; assay type: ADME, organism-based; conditions: in vivo
How it was run: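 Male Sprague-Dawley rats (180-220 g, n = 3) were dosed intragastrically at 5 mg/kg in ethanol/saline (5:95); a separate iv arm received 2 mg/kg. Blood was drawn at 0, 30 min, 1, 2, 4, 8, 12 and 24 h and centrifuged to obtain plasma. Drug levels were measured by LC-MS/MS, and pharmacokinetic parameters were calculated from the concentration–time data.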

[19] = Cmax in Sprague-Dawley rat at 5 mg/kg, po up to 24 hrs by LC-MS/MS analysis; assay type: ADME, organism-based; design: route oral, dose 5 mg/kg, time <=24; conditions: in vivo; how it was run: as §4
[20] = AUC(0 to t) in Sprague-Dawley rat at 5 mg/kg, po up to 24 hrs by LC-MS/MS analysis; assay type: ADME, organism-based; design: route oral, dose 5 mg/kg, time <=24; conditions: in vivo
How it was run: (§5)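 Male Sprague-Dawley rats (180-220 g, n = 3) were dosed intragastrically at 5 mg/kg in ethanol/saline (5:95). Plasma was collected at 0, 30 min, 1, 2, 4, 8, 12 and 24 h post-dose and quantified by LC-MS/MS. Pharmacokinetic parameters were derived from the plasma concentration-time profile.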

[21] = AUC(0 to infinity) in Sprague-Dawley rat at 5 mg/kg, po up to 24 hrs by LC-MS/MS analysis; assay type: ADME, organism-based; design: route oral, dose 5 mg/kg, time <=24; conditions: in vivo; how it was run: as §5
[22] = MRT(0 to infinity) in Sprague-Dawley rat at 5 mg/kg, po up to 24 hrs by LC-MS/MS analysis; assay type: ADME, organism-based; conditions: in vivo; how it was run: as §4
[23] = Oral bioavailability in Sprague-Dawley rat at 5 mg/kg up to 24 hrs by LC-MS/MS analysis; assay type: ADME, organism-based; conditions: in vivo; how it was run: as §4

| SMILES | Activity (3T3-L1 [1]) | EC50 (3T3-L1 [2]) [nM] | inhibition (3T3-L1 [3]) | inhibition (3T3-L1 [4]) | inhibition (3T3-L1 [5]) | inhibition (3T3-L1 [6]) | Activity (3T3-L1 [7]) | remaining at 1 h [8] [%] | k el at 1 h [9] [s⁻¹] | half-life [10] [h] | microsomal CLint [11] [µL/min/mg] | solubility at 24 h [12] [µg/mL] | Activity [13] | Activity (3T3-L1 [14]) | Activity (3T3-L1 [15]) | Activity (3T3-L1 [16]) | half-life [17] [h] | Tmax [18] [h] | Cmax [19] [ng/mL] | AUC(0-t) at 24 h [20] [ng·h/mL] | also measured |
| --- | --- | --- | --- | --- | --- | --- | --- | --- | --- | --- | --- | --- | --- | --- | --- | --- | --- | --- | --- | --- | --- |
| COc1ccc2[nH]c(-c3nc(NCCCCN4CCCC4)c4ccccc4n3)c(C=O)c2c1 | >=50% | 33 | Dose-dependent effect | Dose-dependent effect | Dose-dependent effect | Dose-dependent effect | Active | 80.7 | 6.17e-05 | 3.12 | 3.7 | 73.3 (≈ 165 µM) | Non-Toxic | Active | inactive | Active | 4.2 | 4 | 37.1 | 374 | Activity (3T3-L1 [2]; dose 1-5 µM, time 6.0 day): Dose-dependent effect; AUC(0-inf) [21]: 384 ng·h/mL; MRT inf [22]: 7.5 h; bioavailability [23]: 48.6% |
| CN(C)CCCNc1nc(-c2[nH]c3ccccc3c2C=O)nc2ccccc12 | 79.2% | 91 | Dose-dependent effect | Dose-dependent effect | Dose-dependent effect | Dose-dependent effect | Active | 71 | 8.83e-05 | 2.18 | 6.3 | 41.1 (≈ 110 µM) | Non-Toxic | Active | inactive | Active | 5.1 | 4.7 | 23.8 | 247 | AUC(0-inf) [21]: 294 ng·h/mL; MRT inf [22]: 9.62 h; bioavailability [23]: 43.8% |
